# Measurements from article PMC4333497 (British Journal of Cancer, 2015).
# Entries after “also recorded” stand apart in the source; their conditions may differ.
# Assays:
# [1] = test system: patients with advanced solid tumours; assay: Safety: adverse events graded by NCI CTCAE version 3.0 in phase I study; assay type: in vivo, human
# Outline: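 Toxicity was graded by NCI CTCAE v3.0 during oral dosing in 28-day cycles. Assessments covered physical and neurological examination, vital signs, weight, performance status, and AEs/SAEs. Haematology, coagulation, biochemistry and urinalysis were done at baseline, on day 1 of every cycle, at the last visit and when clinically indicated. ECGs were done on day 1 of each cycle. ECHO/MUGA was done at baseline, at the end of cycles 2–4, then every other month. Data were summarised descriptively.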
# [2] = test system: patients with advanced solid tumours; assay: Dose-limiting toxicities and MTD/RP2D determination; assay type: in vivo, human
# Outline: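 Oral capsules, once or twice weekly, in 28-day cycles under fasting conditions. Cohorts had at least three patients. A DLT was any clinically relevant AE or abnormal laboratory value in the first 28 days. A Bayesian logistic regression model with escalation with overdose control estimated the posterior probability of DLT at each dose level from cycle 1 data. MTD/RP2D was set from the model plus safety review by investigators.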
# [3] = Plasma pharmacokinetics of HSP990 after oral dosing; assay type: in vivo, human; settings: for AUClast: day 22; for Cmax: steady state
# Outline: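 Oral dosing 30 min after a light breakfast, then a 3-h fast, with meal timing recorded. Plasma was assayed centrally by validated LC-MS/MS and analysed non-compartmentally. Day effect was tested by ANCOVA on log-transformed AUC and Cmax with a linear mixed-effect model.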
# [4] = test system: HSP70; assay: HSP70 levels in PBMCs by ELISA; assay type: in vivo, human
# [5] = test system: advanced solid tumours; assay: Tumour response according to RECIST version 1.0; assay type: in vivo, human
# Outline: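 Tumours were assessed radiologically at baseline, at the end of every two 28-day cycles and at the end of treatment. Response was classified per RECIST version 1.0. Patients had at least one measurable lesion at entry and received oral capsules once or twice weekly until progression, unacceptable toxicity or withdrawal.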
# [6] = test system: advanced solid tumours; assay: FDG-PET metabolic response; assay type: in vivo, human
# Outline: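 FDG-PET was done at screening/baseline, on day 10 of cycle 1 and on day 2 of cycle 3. Maximum SUV was summed across all target lesions (sSUVmax). A reduction of ⩾25% counted as objective metabolic response and an increase of ⩾25% as progression. Any new PET lesion counted as metabolic progression.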
# [7] = rat model; preclinical; cited from earlier work
# [8] = test system: rats; settings: preclinical pharmacology studies, ref Novartis, 2012; cited from earlier work
# [9] = test system: dogs; settings: preclinical pharmacology studies, ref Novartis, 2012; cited from earlier work
# [10] = all patients (N=64), two patients
compound,measurement,setting,value
COc1cccc(-c2cc(F)ccc2[C@H]2Cc3nc(N)nc(C)c3C(=O)N2)n1 [HSP990],Total no. of patients who discontinue HSP990 (cause) beyond cycle 1,[1]; 2.5 mg once weekly,0
same,Total no. of patients who discontinue HSP990 (cause) beyond cycle 1,[1]; 5 mg once weekly,0
same,Total no. of patients who discontinue HSP990 (cause) beyond cycle 1,[1]; 10 mg once weekly,0
same,Total no. of patients who discontinue HSP990 (cause) beyond cycle 1,[1]; 20 mg once weekly,1 (digestive disorder)
same,Description of grade ⩾3 drug-related AEs beyond cycle 1,[1]; 25 mg twice weekly,Diarrhoea
same,Grade ⩾3 drug-related AEs beyond cycle 1,[1]; 25 mg twice weekly,2
same,Total no. of patients who discontinue HSP990 (cause) beyond cycle 1,[1]; 25 mg twice weekly,0
same,Total no. of patients who discontinue HSP990 (cause) beyond cycle 1,[1]; 30 mg once weekly,0
same,Grade ⩾3 drug-related AEs beyond cycle 1,[1]; 50 mg once weekly,6
same,Description of grade ⩾3 drug-related AEs beyond cycle 1,[1]; 60 mg once weekly,Diarrhoea
same,Grade ⩾3 drug-related AEs beyond cycle 1,[1]; 60 mg once weekly,3
same,Total no. of patients who discontinue HSP990 (cause) beyond cycle 1,[1]; 60 mg once weekly,2 (diarrhoea)
same,"Adverse events requiring dose adjustment or study drug interruption, patients",[1]; all patients (N=64),30%
same,"Discontinued treatment for AEs of any causality, patients",[1]; all patients (N=64),14%
same,"Drug-related AE that led to study discontinuation, patients",[1]; all patients (N=64),11%
same,"Drug-related abdominal pain, patients",[1]; all patients (N=64),16%
same,"Drug-related anorexia, patients",[1]; all patients (N=64),25%
same,"Drug-related diarrhoea, patients",[1]; all patients (N=64),73%
same,"Drug-related dizziness, patients",[1]; all patients (N=64),19%
same,"Drug-related insomnia, patients",[1]; all patients (N=64),25%
same,"Drug-related nausea, patients",[1]; all patients (N=64),22%
same,"Drug-related tremor, patients",[1]; all patients (N=64),19%
same,"Drug-related vomiting, patients",[1]; all patients (N=64),14%
same,"Grade 3 QTc prolongation, drug-related",[1]; [10],3%
same,"Grade 3 asthenia, drug-related",[1]; [10],3%
same,"Grade 3 hyponatremia, drug-related",[1]; [10],3%
same,"Grade 3 increased ALT and/or AST, drug-related",[1]; [10],3%
same,Dose delays,"[1]; all patients, mostly due to AEs",22 patients
same,"Neurotoxicities leading to study drug discontinuation, patients","[1]; during and beyond cycle 1, all patients",14%
same,Drug-related deaths,[1]; on study and up to 28 days after the last dose,No drug-related deaths
same,Total no. of patients with DLTs,"[2]; 2.5 mg once weekly, 3 DLT evaluable patients",0
same,Total no. of patients with DLTs,"[2]; 5 mg once weekly, 5 DLT evaluable patients",0
same,Total no. of patients with DLTs,"[2]; 10 mg once weekly, 7 DLT evaluable patients",0
same,Total no. of patients with DLTs,"[2]; 20 mg once weekly, 6 DLT evaluable patients",0
same,Total no. of patients with DLTs,"[2]; 30 mg once weekly, 4 DLT evaluable patients",0
same,Number of DLTs encountered,"[2]; 50 mg once a week, 22 patients",5 DLTs
same,Total no. of patients with DLTs,"[2]; 50 mg once weekly, 22 DLT evaluable patients",4
same,Patients who experienced DLTs,[2]; all dose levels and schedules,seven
same,AUClast,[3]; 25 mg twice-weekly,14200 ng·h/mL
same,Cmax,[3]; 25 mg twice-weekly,232 ng/mL
same,AUClast,[3]; 50 mg once-weekly,7959 ng/mL
same,Cmax,[3]; 50 mg once-weekly,552 ng/mL
same,t1/2,[3]; both dosing schedules,~20 h
same,Time to peak concentrations,"[3]; both dosing schedules, postdose",~3 h
same,Drug accumulation,"[3]; days 1 and 22 of cycle 1, multiple- or twice-weekly doses",no drug accumulation
same,Apparent clearance,[3]; oral,~6.4 L/h
same,Volume of distribution,"[3]; oral, apparent",~200 L
same,HSP70 induction in PBMCs,"[4]; once-weekly administration, 2.5 to 60 mg",tended to increase with dose across the 5 mg weekly to 30 mg weekly dose groups
same,HSP70 induction in PBMCs,"[4]; twice-weekly administration, 25 mg",greater than that seen in once weekly 30 mg to 60 mg dose levels
same,Partial or complete responses (RECIST),[5]; all patients,No objective responses were seen; also recorded: No partial or complete responses were observed
same,Best overall response of stable disease,[5]; all patients (N=64),25 patients
same,"Prolonged stable disease (⩾6 months), patients",[5]; all patients (N=64),11%
same,"Stable disease as best overall response, patients",[5]; all patients (N=64),39%
same,"Stable disease as best overall response, patients",[5]; twice-weekly dosing schedule (7 out of 11 patients),64%
same,Patients with ⩾25% reduction in sSUVmax of target lesions,[6]; 5 mg weekly,1 patient
same,Patients with ⩾25% reduction in sSUVmax of target lesions,[6]; 25 mg twice weekly,3 patients
same,Patients with ⩾25% reduction in sSUVmax of target lesions,[6]; 30 mg weekly,1 patient
same,Patients with ⩾25% reduction in sSUVmax of target lesions,[6]; 50 mg weekly,6 patients
same,Complete metabolic response,[6]; all patients,No complete metabolic response
same,Distribution in brain tissues,[7],highly distributed in the brain tissues
same,Effects on CNS,[8],no effects on CNS
same,Doses at which tremors and ataxia were observed,[9],≥ 2 mg/kg
